Source: article PMC9064382 (RSC Advances, 2019)

How the values were obtained:
hOCT1 = target: T1, hOCT1 (Homo sapiens, UniProt O15245); assay: Uptake of aconitum alkaloids in hOCT1-transfected cells vs mock; type: in vitro ADME; conditions: 10 μm, 5 min
T1 sequence (O15245 1-554): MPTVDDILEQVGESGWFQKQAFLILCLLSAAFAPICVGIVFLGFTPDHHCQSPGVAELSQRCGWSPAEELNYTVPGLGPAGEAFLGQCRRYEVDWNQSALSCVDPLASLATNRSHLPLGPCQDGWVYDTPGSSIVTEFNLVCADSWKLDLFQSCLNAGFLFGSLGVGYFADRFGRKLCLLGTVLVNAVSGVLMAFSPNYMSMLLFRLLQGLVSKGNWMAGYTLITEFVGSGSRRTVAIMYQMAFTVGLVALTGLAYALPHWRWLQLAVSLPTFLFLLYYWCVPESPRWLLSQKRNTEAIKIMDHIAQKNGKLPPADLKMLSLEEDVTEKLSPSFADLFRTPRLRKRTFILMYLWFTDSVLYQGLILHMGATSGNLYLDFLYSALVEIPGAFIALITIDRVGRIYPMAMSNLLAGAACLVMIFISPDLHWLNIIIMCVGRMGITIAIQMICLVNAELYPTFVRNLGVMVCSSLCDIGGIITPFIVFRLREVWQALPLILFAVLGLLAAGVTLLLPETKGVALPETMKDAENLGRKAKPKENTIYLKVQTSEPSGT

hOCT2 = target: T2, hOCT2 (Homo sapiens, UniProt O15244); assay: Inhibition of 14C-TEA uptake in hOCT2-transfected cells by liquorice ingredients; type: in vitro ADME; conditions: for inhibitory rate on hOCT2: 100 μm, 5 μmol L^−1 14C-TEA, 5 min
T2 sequence (O15244 1-555): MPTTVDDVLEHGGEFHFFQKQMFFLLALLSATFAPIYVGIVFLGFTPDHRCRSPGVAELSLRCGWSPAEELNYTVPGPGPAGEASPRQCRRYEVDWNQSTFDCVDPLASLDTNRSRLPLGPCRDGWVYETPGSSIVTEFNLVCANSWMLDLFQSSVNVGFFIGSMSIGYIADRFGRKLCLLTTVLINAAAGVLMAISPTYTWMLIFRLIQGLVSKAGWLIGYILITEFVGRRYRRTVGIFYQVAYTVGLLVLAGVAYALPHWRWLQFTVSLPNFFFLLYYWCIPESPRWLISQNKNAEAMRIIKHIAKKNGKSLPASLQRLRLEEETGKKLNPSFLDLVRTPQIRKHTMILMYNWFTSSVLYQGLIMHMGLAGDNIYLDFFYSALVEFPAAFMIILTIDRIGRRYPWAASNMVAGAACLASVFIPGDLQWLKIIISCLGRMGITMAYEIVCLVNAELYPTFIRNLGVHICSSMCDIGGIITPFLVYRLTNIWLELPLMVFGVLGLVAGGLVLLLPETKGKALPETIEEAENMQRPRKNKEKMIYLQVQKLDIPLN

hOAT3 = target: T3, hOAT3 (Homo sapiens, UniProt Q8TCC7); assay: Inhibition of 3H-ES uptake in hOAT3-transfected cells by liquorice ingredients; type: in vitro ADME
T3 sequence (Q8TCC7 1-542): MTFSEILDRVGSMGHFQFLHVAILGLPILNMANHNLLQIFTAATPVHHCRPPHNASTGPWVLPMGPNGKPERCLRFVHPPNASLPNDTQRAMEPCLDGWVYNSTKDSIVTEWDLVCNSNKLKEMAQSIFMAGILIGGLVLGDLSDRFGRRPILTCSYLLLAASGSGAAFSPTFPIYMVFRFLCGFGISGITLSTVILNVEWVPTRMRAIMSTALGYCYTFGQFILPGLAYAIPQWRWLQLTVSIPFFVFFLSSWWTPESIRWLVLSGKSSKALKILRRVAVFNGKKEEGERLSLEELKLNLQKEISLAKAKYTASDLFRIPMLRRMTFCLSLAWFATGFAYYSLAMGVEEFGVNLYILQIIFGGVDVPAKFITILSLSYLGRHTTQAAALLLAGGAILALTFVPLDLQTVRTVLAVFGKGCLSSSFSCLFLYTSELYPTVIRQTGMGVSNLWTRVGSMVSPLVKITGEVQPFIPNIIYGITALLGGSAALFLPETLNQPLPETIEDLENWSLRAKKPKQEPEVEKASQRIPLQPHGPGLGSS
In short: (§1)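 Transfected and mock cells were incubated 2 min at 37 °C with 200 nmol L−1 3H-ES plus test compound. The screen used a single 100 μmol L−1 concentration with reference inhibitors as positive controls, giving an inhibition rate (n = 3, mean ± sd). […] DMSO was <0.2%. Cells were stopped with cold DPBS, rinsed three times, lysed in 0.1 mol L−1 NaOH and counted by scintillation (dpm).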

[1] = type: in vivo, Sprague-Dawley (SD) rats; conditions: pretreatment with the named substance, rats
hOATP2B1 = target: T4, hOATP2B1 (Homo sapiens, UniProt O94956); type: in vitro ADME; conditions: for inhibition of hOATP2B1: screening at 100 μm
T4 sequence (O94956 1-709): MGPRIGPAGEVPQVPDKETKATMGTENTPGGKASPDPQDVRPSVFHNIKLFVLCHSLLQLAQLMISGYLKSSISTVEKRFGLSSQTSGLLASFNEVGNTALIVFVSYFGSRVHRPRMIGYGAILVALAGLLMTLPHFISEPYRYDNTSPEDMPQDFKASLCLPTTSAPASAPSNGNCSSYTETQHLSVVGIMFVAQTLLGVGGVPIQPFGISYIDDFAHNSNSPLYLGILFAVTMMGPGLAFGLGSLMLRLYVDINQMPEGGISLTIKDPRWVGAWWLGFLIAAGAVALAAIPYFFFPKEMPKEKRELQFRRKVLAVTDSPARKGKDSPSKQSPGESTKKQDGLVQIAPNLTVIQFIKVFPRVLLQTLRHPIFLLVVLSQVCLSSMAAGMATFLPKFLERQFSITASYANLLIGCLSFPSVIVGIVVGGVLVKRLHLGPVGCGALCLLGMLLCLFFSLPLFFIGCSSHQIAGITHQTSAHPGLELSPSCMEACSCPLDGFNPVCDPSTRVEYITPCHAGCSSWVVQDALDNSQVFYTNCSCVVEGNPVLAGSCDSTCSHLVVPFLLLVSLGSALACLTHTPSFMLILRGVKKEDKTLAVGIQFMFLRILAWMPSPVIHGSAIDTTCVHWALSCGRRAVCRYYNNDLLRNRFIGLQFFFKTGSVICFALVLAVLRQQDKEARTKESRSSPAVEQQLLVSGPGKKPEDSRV
In short: as §1

hOATP1B1 [2] = target: T5, hOATP1B1 (Homo sapiens, UniProt Q9Y6L6); type: in vitro ADME; conditions: screening at 100 μm
T5 sequence (Q9Y6L6 1-691): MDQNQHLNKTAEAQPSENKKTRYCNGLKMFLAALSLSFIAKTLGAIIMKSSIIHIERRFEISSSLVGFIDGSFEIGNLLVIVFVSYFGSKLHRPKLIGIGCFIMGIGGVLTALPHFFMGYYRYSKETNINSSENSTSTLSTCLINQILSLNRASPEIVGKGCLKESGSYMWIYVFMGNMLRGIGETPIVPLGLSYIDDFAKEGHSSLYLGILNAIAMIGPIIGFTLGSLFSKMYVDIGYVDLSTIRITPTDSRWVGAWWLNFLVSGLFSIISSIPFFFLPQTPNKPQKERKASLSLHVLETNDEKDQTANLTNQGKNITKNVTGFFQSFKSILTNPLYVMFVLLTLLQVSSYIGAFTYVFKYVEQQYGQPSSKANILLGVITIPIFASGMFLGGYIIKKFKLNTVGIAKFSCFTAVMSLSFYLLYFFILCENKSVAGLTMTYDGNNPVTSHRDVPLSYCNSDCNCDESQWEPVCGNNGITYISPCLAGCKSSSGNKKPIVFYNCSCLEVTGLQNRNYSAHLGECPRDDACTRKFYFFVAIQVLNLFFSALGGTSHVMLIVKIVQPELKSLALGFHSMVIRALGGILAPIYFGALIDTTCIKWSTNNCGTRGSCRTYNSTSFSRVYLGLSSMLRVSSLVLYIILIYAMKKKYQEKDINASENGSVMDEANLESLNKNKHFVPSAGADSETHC

hOATP1B3 [3] = target: T6, hOATP1B3 (Homo sapiens, UniProt Q9NPD5); type: in vitro ADME; conditions: screening at 100 μm
T6 sequence (Q9NPD5 1-702): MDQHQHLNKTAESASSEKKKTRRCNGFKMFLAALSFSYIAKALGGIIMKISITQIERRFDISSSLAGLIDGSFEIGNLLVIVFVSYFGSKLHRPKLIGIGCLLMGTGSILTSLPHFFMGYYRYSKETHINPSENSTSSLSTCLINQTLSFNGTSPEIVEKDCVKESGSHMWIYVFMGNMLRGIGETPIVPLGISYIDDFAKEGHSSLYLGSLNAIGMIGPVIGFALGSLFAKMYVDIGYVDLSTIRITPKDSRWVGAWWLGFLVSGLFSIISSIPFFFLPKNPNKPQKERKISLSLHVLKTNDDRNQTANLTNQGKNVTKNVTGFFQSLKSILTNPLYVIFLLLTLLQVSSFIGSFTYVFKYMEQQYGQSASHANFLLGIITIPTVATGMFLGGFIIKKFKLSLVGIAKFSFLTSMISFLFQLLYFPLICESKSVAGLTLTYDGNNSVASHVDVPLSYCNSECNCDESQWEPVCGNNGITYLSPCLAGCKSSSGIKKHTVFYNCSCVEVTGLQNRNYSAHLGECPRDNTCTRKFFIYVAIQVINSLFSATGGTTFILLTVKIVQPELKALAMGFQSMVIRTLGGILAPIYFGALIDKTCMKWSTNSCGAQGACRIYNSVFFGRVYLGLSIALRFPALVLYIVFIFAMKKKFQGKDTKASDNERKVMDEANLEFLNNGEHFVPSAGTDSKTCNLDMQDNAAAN

hOATP1B1 [4] = target: T5, hOATP1B1; assay: Uptake of aconitum alkaloids in hOATP1B1-transfected HEK293 cells vs mock; type: in vitro ADME; conditions: 10 μm, 2 min
In short: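 HEK293-hOATP1B1 and mock cells were grown in DMEM with 10% FBS, seeded at 2 × 10^5/well and cultured 48 h. They were rinsed, preincubated 10 min at 37 °C in DPBS pH 7.4, then exposed to the alkaloid for 2 min at 37 °C. After three ice-cold DPBS rinses and methanol lysis, supernatants were measured by UPLC-MS/MS (positive MRM, sinomenine internal standard). Results were normalised to BCA protein; n = 3, t-test versus mock.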

hOATP1B3 [5] = target: T6, hOATP1B3; assay: Uptake of aconitum alkaloids in hOATP1B3-transfected HEK293 cells vs mock; type: in vitro ADME; conditions: 10 μm, 2 min, HEK293-hOATP1B3 vs mock

CCN1C[C@]2(COC)[C@H](O)C[C@H](OC)[C@@]34[C@@H]5C[C@@]6(O)[C@H](OC(=O)c7ccccc7)[C@@H]5[C@@](O)([C@@H]([C@H](OC)[C@H]23)[C@@H]14)[C@@H](O)[C@@H]6OC [benzoylaconitine]
concentration in HEK293–hOCT1, fold higher than control (hOCT1): ~2.3 fold

COC[C@]12CN(C)C3[C@@H]4[C@H](OC)[C@H]1[C@@]3([C@@H](OC)C[C@H]2O)[C@@H]1C[C@@]2(O)[C@H](OC(=O)c3ccccc3)[C@@H]1[C@]4(O)[C@@H](O)[C@@H]2OC [benzoylmesaconitine]
concentration in HEK293–hOCT1, fold higher than control (hOCT1): ~2.2 fold

COC[C@@]12CC[C@H](OC)[C@]34C([C@H]([C@H](OC)[C@H]13)[C@]1(O)[C@H]3[C@@H](OC(=O)c5ccccc5)[C@](O)(C[C@H]34)[C@@H](OC)[C@@H]1O)N(C)C2 [benzoylhypaconitine]
concentration in HEK293–hOCT1, fold higher than control (hOCT1): ~3.7 fold

COC[C@@]12CC[C@H](OC)[C@]34C(C([C@H](OC)[C@H]13)[C@]1(OC(C)=O)[C@H]3[C@@H](OC(=O)c5ccccc5)[C@](O)(C[C@H]34)[C@@H](OC)[C@@H]1O)N(C)C2 [hypaconitine]
concentration in HEK293–hOCT1, fold higher than control (hOCT1): ~3.3 fold

O=C(/C=C/c1ccc(O)cc1)c1ccc(O)cc1O [isoliquiritigenin]
IC50 (hOCT2): 31400 nM
IC50 (hOAT3): 2180 nM

C=C[C@H]1C[N@@]2CC[C@H]1C[C@@H]2[C@@H](O)c1ccnc2ccc(OC)cc12 [quinidine, reference compound]
Tmax of aconitine in the liver [1]: postponed

CC1(C)[C@@H](O)CC[C@]2(C)[C@H]3C(=O)C=C4[C@@H]5C[C@@](C)(C(=O)O)CC[C@]5(C)CC[C@@]4(C)[C@]3(C)CC[C@@H]12 [glycyrrhetinic acid]
IC50 (hOATP2B1): 1070 nM
inhibition of hOATP2B1 (hOATP2B1): strong inhibitors
IC50 (hOCT2): 7410 nM
inhibitory rate on hOCT2 (hOCT2): 80.17%
IC50 (hOAT3): 1830 nM

O=C(/C=C/c1ccc(O[C@@H]2O[C@H](CO)[C@@H](O)[C@H](O)[C@H]2O)cc1)c1ccc(O)cc1O [isoliquiritin]
inhibition of hOATP1B1 (hOATP1B1 [2]): strong inhibitors
inhibition of hOATP1B3 (hOATP1B3 [3]): strong inhibitors
inhibition of hOATP2B1 (hOATP2B1): strong inhibitors
inhibitory rate on hOCT2 (hOCT2): 71.9%

COC[C@]12CN(C)[C@@H]3[C@@H]4[C@H](OC)[C@H]1[C@@]3([C@@H](OC)C[C@H]2O)[C@@H]1C[C@@]2(O)[C@H](OC(=O)c3ccccc3)[C@@H]1[C@]4(OC(C)=O)[C@@H](O)[C@@H]2OC [mesaconitine]
concentration in hOATP1B1-transfected cells, fold of HEK293 mock cells (hOATP1B1 [4]): approximately 2.7 fold
concentration in hOATP1B3-transfected cells, fold of HEK293 mock cells (hOATP1B3 [5]): ~3.4 fold
concentration in HEK293–hOCT1, fold higher than control (hOCT1): roughly 1.9 fold
